Test results as given in paper PMC3169429 (ACS chemical biology, 2010).

Columns and labels:
[1] = target: T1, bacteriophage T4 clamp loader, gp44/62 (Enterobacteria phage T4, UniProt P04526); details: read-out: Ki (inhibition constant) against gp44/62; cited from earlier work
T1 sequence (P04526 1-319): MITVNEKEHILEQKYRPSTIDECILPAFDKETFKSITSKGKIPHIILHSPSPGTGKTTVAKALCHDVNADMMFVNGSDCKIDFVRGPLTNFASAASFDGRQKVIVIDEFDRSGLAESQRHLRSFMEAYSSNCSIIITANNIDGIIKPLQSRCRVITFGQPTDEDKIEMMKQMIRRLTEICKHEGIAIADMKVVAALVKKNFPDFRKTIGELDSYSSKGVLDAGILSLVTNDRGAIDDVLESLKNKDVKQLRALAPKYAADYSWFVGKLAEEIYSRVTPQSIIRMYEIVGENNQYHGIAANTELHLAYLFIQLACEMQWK
T1 sequence (P04527 1-187 partner): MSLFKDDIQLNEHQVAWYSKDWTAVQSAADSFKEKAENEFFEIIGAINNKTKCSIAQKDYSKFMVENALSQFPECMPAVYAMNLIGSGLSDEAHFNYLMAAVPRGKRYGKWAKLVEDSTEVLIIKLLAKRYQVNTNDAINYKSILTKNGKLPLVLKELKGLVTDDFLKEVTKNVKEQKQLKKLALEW

[2] = target: T2, gp44/62 opening of CPM-labeled gp45 (Enterobacteria phage T4, UniProt P04526); assay: FRET quenching / stopped-flow fluorescence clamp opening assay; type: biochemical, bacteriophage T4; details: 1 mM nucleotide, CPM-labeled gp45 mixed with gp44/62
T2 sequence (P04526 1-319): T1 sequence (P04526 1-319)
T2 sequence (P04527 1-187 partner): T1 sequence (P04527 1-187 partner)

[3] = target: T1, bacteriophage T4 clamp loader, gp44/62; assay: ATPase inhibition assay, wild-type gp44/62; type: biochemical; details: for Selectivity Factor: Ki (γ-complex) / Ki (gp44/62)
[4] = target: E. coli clamp loader, γ-complex (Escherichia coli, UniProt P06710); assay: ATPase inhibition assay, γ-complex; type: biochemical
[5] = target: R175K mutant of gp44/62 (Enterobacteria phage T4, UniProt P04526, R175K); assay: ATPase inhibition assay, gp44/62 R175K mutant; type: biochemical, bacteriophage T4
[6] = target: R175L mutant of gp44/62 (Enterobacteria phage T4, UniProt P04526, R175L); assay: ATPase inhibition assay, gp44/62 R175L mutant; type: biochemical, bacteriophage T4
[7] = test system: T4 bacteriophage; assay: Plaque forming assay in JA300 E. coli; type: cell-based, T4 bacteriophage in E. coli JA300
[8] = test system: JA300 E. coli cells; assay: Toxicity screen against E. coli; type: cell-based, Escherichia coli; details: in suspension or plated on LB/agar for extended periods
[9] = test system: T4 bacteriophage; assay: Plaque forming assay in deoxythymidine kinase deficient E. coli KY895; type: cell-based, T4 bacteriophage in E. coli KY895 (tdk-1); details: 100 µg/ml
Summary of the method: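 The plaque assay used the deoxythymidine kinase knockout E. coli strain KY895 in place of JA300. An overnight culture was diluted 1:150 in LB and pre-incubated with the nucleoside for 60 min at 37°C. Cells were infected with ~300 pfu T4 and plated over LB/agar for 24 h at 37°C. Plaques were counted manually; ANOVA and t-test were applied.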

[10] = target: T3, bacteriophage T4 replicase (Enterobacteria phage T4, UniProt P04526); assay: Replicase formation; type: biochemical; details: 100 µM inhibitor
T3 sequence (P04526 1-319): T1 sequence (P04526 1-319)
T3 sequence (P04527 1-187 partner): T1 sequence (P04527 1-187 partner)

[11] = test system: T4 DNA polymerase; assay: DNA polymerase activity in the strand displacement assay; type: biochemical, bacteriophage T4; details: absence or presence of 100 µM d5-NITP
[12] = target: T4, gp44/62 (Enterobacteria phage T4, UniProt P04526); assay: Hydrolysis of nucleotide substrates by gp44/62; type: biochemical, bacteriophage T4; details: nucleotide substrates at 500 µM
T4 sequence (P04526 1-319): T1 sequence (P04526 1-319)
T4 sequence (P04527 1-187 partner): T1 sequence (P04527 1-187 partner)
Summary of the method: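 Wild-type T4 gp44/62 purified from an overproducing strain. Each ribo- or deoxy-nucleotide was supplied as substrate. Hydrolysis was read as Pi release by malachite green.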

Sequence of R175L mutant of gp44/62 (P04526 whole entry R175L, one chain of several): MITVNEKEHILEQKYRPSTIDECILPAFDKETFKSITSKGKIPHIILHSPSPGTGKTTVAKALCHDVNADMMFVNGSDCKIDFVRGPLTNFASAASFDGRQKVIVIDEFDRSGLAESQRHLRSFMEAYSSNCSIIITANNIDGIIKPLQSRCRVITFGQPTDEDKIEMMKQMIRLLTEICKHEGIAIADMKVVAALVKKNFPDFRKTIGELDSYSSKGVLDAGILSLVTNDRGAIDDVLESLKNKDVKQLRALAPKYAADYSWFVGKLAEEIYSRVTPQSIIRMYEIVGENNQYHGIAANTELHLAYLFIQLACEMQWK
Sequence of R175K mutant of gp44/62 (P04526 whole entry R175K, one chain of several): as the sequence (P04526 whole entry R175L, one chain of several) above, with L175K counted along it

In the case of `Nc1ncnc2c1ncn2C1OC(COP(=O)(O)OP(=O)(O)NP(=O)(O)O)C(O)C1O` (stereo not drawn) [AMP-PNP, 5'-adenylyl-beta, gamma-imidodiphosphate], the Ki [1] is given as 1.2 mM.

With `Nc1ncnc2c1ncn2[C@@H]1O[C@H](COP(=O)(O)OP(=O)(O)OP(=O)(O)O)[C@@H](O)[C@H]1O` [ATP, reference compound] the “Amplitude of change in fluorescence (clamp opening)” value [2] was 0.2199 ± 0.0004 units.

For `Nc1ncnc2c1ncn2[C@@H]1O[C@H](CO[P@](=O)(O)O[P@](=O)(O)O[P@@](=O)(O)S)[C@@H](O)[C@H]1O` [ATPγS, reference compound], the “Selectivity Factor” value [3] was 0.44, the Ki [4] was 13 ± 4.5 µM and the Ki [5] was 14 ± 3.5 µM. The Ki [6] was 33.2 ± 8 µM.

In the case of `O=C(N[C@H](CO)[C@H](O)c1ccc([N+](=O)[O-])cc1)C(Cl)Cl` [chloramphenicol, reference compound], the “Decrease in phage infectivity” value ([7]; bacteriostatic agent control) is reported as “does not cause an appreciable decrease”.

In the case of `O=[N+]([O-])c1cccc2c1ccn2[C@H]1C[C@H](O)[C@@H](COP(=O)(O)OP(=O)(O)OP(=O)(O)O)O1` [d4-NITP, 4-nitro-indolyl-2’-deoxyriboside triphosphate], the “Selectivity Factor” value [3] is reported as 0.32 and the “Fold higher Ki than d5-NITP” value ([3]; wild type gp44/62) is reported as ~ 6 fold.

For `Nc1ccc2c(ccn2[C@H]2C[C@H](O)[C@@H](COP(=O)(O)OP(=O)(O)OP(=O)(O)O)O2)c1` [d5-AITP, 5-amino-indolyl-2’-deoxyriboside triphosphate], the “Selectivity Factor” value [3] was < 0.23.

With `O=P(O)(O)OP(=O)(O)OP(=O)(O)OC[C@H]1O[C@@H](n2ccc3cc(C4=CCCCC4)ccc32)C[C@@H]1O` [d5-CEITP, 5-cyclohexene-indolyl-2’-deoxyriboside triphosphate] the “Selectivity Factor” value [3] was 1.18.

With `O=P(O)(O)OP(=O)(O)OP(=O)(O)OC[C@H]1O[C@@H](n2ccc3cc(C4CCCCC4)ccc32)C[C@@H]1O` [d5-CHITP, 5-cyclohexyl-indolyl-2’-deoxyriboside triphosphate] the “Selectivity Factor” value [3] was 0.51.

In the case of `CCc1ccc2c(ccn2[C@H]2C[C@H](O)[C@@H](COP(=O)(O)OP(=O)(O)OP(=O)(O)O)O2)c1` [d5-EtITP, 5-ethyl-indolyl-2’-deoxyriboside triphosphate], the “Selectivity Factor” value [3] is reported as 0.11 and the “Fold lower Ki in R175L mutant compared to wild type enzyme” value [6] is reported as ~ 10 fold.

With `C=Cc1ccc2c(ccn2[C@H]2C[C@H](O)[C@@H](CO)O2)c1` [d5-Ey, 5-ethylene-indolyl-2'-deoxyribose] the “Inhibition of plaque formation” value ([7]; 150 µg/mL) was 15%.

In the case of `C=Cc1ccc2c(ccn2[C@H]2C[C@H](O)[C@@H](COP(=O)(O)OP(=O)(O)OP(=O)(O)O)O2)c1` [d5-EyITP, 5-ethylene-indolyl-2’-deoxyriboside triphosphate], the “Selectivity Factor” value [3] is reported as < 0.15 and the “Fold lower Ki in R175L mutant compared to wild type enzyme” value [6] is reported as ~ 10 fold.

With `OC[C@H]1O[C@@H](n2ccc3cc(F)ccc32)C[C@@H]1O` [d5-FI, 5-fluoro-indolyl-2’-deoxyriboside] the “Inhibition of plaque formation” value ([7]; 100 µg/mL) was “do not inhibit plaque formation”.

In the case of `O=P(O)(O)OP(=O)(O)OP(=O)(O)OC[C@H]1O[C@@H](n2ccc3cc(F)ccc32)C[C@@H]1O` [d5-FITP, 5-fluoro-indolyl-2’-deoxyriboside triphosphate], the “Selectivity Factor” value [3] is reported as < 0.17.

With `O=[N+]([O-])c1ccc2c(ccn2[C@H]2C[C@H](O)[C@@H](CO)O2)c1` [d5-NI, 5-nitro-indolyl-2’-deoxyriboside] the “Inhibition of gp44/62” value ([3]; at concentrations greater than 200 µM) was “does not inhibit”, the “Fold less protection at 25 µg/mL than at 50 µg/mL” value ([7]; 25 µg/mL versus 50 µg/mL) was ~ 2.5 fold and the “Fewer plaques compared to untreated E. coli” value ([7]; E. coli preincubated with 100 µg/mL) was ~ 40%. The “Bactericidal or bacteriostatic effect on E. coli” value [8] was “does not produce a significant bactericidal or bacteriostatic effect” and the “Effect on plaque formation in tdk-1 strain KY895 compared to wild-type JA300” value [9] was “significantly reduced”.

For `O=[N+]([O-])c1ccc2c(ccn2[C@H]2C[C@H](O)[C@@H](COP(=O)(O)OP(=O)(O)OP(=O)(O)O)O2)c1` [d5-NITP, 5-nitro-indolyl-2’-deoxyriboside triphosphate], the “Formation of the replicase complex” value [10] was “inhibits formation of the replicase complex”, the “Effect on polymerase activity (products generated by polymerase alone)” value [11] was “identical amounts of products are generated” and the “Amplitude of change in fluorescence (clamp opening)” value [2] was 0.044 ± 0.002 units.

With `O=P(O)(O)OP(=O)(O)OP(=O)(O)OC[C@H]1O[C@@H](n2ccc3cc(-c4ccccc4)ccc32)C[C@@H]1O` [d5-PhITP, 5-phenyl-indolyl-2’-deoxyriboside triphosphate] the “Selectivity Factor” value [3] was 0.18.

In the case of `O=[N+]([O-])c1ccc2ccn([C@H]3C[C@H](O)[C@@H](COP(=O)(O)OP(=O)(O)OP(=O)(O)O)O3)c2c1` [d6-NITP, 6-nitro-indolyl-2’-deoxyriboside triphosphate], the “Selectivity Factor” value [3] is reported as 1.59.

With `Nc1ncnc2c1ncn2[C@H]1C[C@H](O)[C@@H](COP(=O)(O)OP(=O)(O)OP(=O)(O)O)O1` [dATP, reference compound] the “Hydrolysis by gp44/62” value [12] was “hydrolyzes dATP just as efficiently as ATP”.

With `O=P(O)(O)OP(=O)(O)OP(=O)(O)OCC1OC(n2ccc3ccccc32)CC1O` (stereo not drawn) [dITP, indolyl-2’-deoxyriboside triphosphate] the “Selectivity Factor” value [3] was < 0.30.

With `O=[N+]([O-])c1ccc2c(ccn2[C@@H]2O[C@H](COP(=O)(O)OP(=O)(O)OP(=O)(O)O)[C@@H](O)[C@H]2O)c1` [r5-NITP, 5-nitro-indolyl-2’-ribose triphosphate] the Hill coefficient ([3]; dose-dependent inhibition of gp44/62 ATPase activity) was ~ 1 and the “Hydrolysis by gp44/62” value [12] was “incapable of hydrolyzing r5-NITP”.
